Assay results taken from ChEMBL document CHEMBL1126976, “Hybrids of antibiotics inhibiting protein synthesis. Synthesis and biological activity” (1993).
Values after ≈ are worked out from the molar mass of the structure shown.

How the values were obtained:
Streptococcus pneumoniae = experiment: The compound was tested for minimum inhibitory concentration required for inhibition of microbial growth in Streptococcus pneumoniae at the Upjohn culture; assay type: functional
How it was run: (§1)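 Agar dilution in brain heart infusion agar with serial 2-fold compound dilutions. Organisms grown overnight on BHIA at 35 °C aerobically and suspended in TSB to 0.5 McFarland. The suspension is diluted 1:20 and spotted as 1-μL drops (~10^4 CFU). Plates incubated 18 h at 35 °C. MIC is the lowest concentration preventing visible growth.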

Pseudomonas aeruginosa [1] = experiment: The compound was tested for minimum inhibitory concentration required for inhibition of microbial growth in Pseudomonas aeruginosa at the Upjohn culture 95; assay type: functional; how it was run: as §1
Streptococcus pyogenes = experiment: The compound was tested for minimum inhibitory concentration required for inhibition of microbial growth in Streptococcus pyogenes at the Upjohn culture; assay type: functional; how it was run: as §1
Staphylococcus aureus [2] = experiment: The compound was tested for minimum inhibitory concentration required for inhibition of microbial growth in staphylococcus aureus at the Upjohn culture 6690; assay type: functional; how it was run: as §1
[3] = The compound was tested for minimum inhibitory concentration required for inhibition of microbial growth in Salmonella schottmuelleri; assay type: functional; how it was run: as §1
Staphylococcus aureus [4] = experiment: The compound was tested for minimum inhibitory concentration required for inhibition of microbial growth in staphylococcus aureus at the Upjohn culture 6685; assay type: functional; how it was run: as §1
Klebsiella pneumoniae = experiment: The compound was tested for minimum inhibitory concentration required for inhibition of microbial growth in Klebsiella pneumoniae at the Upjohn culture; assay type: functional; how it was run: as §1
Escherichia coli = experiment: The compound was tested for minimum inhibitory concentration required for inhibition of microbial growth in Escherichia coli at the Upjohn culture; assay type: functional; how it was run: as §1
Pseudomonas aeruginosa [5] = experiment: The compound was tested for minimum inhibitory concentration required for inhibition of microbial growth in Pseudomonas aeruginosa at the Upjohn culture 6676; assay type: functional; how it was run: as §1
Staphylococcus aureus [6] = experiment: The compound was tested for minimum inhibitory concentration required for inhibition of microbial growth in staphylococcus aureus at the Upjohn culture 76; assay type: functional; how it was run: as §1
Enterococcus faecalis = experiment: The compound was tested for minimum inhibitory concentration required for inhibition of microbial growth in Enterococcus faecalis at the Upjohn culture; assay type: functional; how it was run: as §1
Saccharomyces cerevisiae [7] = experiment: The compound was tested for inhibition of Polyphenylalanine synthesis in Saccharomyces cerevisiae ribosome system at concentration of 1*10e-5 M; values are per cent of control
Saccharomyces cerevisiae [8] = experiment: The compound was tested for inhibition of Polyphenylalanine synthesis in Saccharomyces cerevisiae ribosome system at concentration of 1*10e-3 M; values are per cent of control
Saccharomyces cerevisiae [9] = experiment: The compound was tested for inhibition of Polyphenylalanine synthesis in Saccharomyces cerevisiae ribosome system at concentration of 1*10e-4 M; values are per cent of control
Rattus norvegicus [10] = organism: Rattus norvegicus; experiment: The compound was tested for inhibition of Puromycin reaction with hybrid antibiotics in a rat liver ribosome system concentrations of 2*10e-4 M; values are per cent of control
Rattus norvegicus [11] = organism: Rattus norvegicus; experiment: The compound was tested for inhibition of Puromycin reaction with hybrid antibiotics in a rat liver ribosome system concentrations at 1*10e-3 M; values are per cent of control
Rattus norvegicus [12] = organism: Rattus norvegicus; experiment: The compound was tested for inhibition of Puromycin reaction with hybrid antibiotics in a rat liver ribosome system concentrations of 2*10e-4 M; values are per cent of control; remark: listed apart in the source
Rattus norvegicus [13] = organism: Rattus norvegicus; experiment: The compound was tested for inhibition of Puromycin reaction with hybrid antibiotics in a rat liver ribosome system concentrations at 1*10e-3 M; values are per cent of control; remark: listed apart in the source

Compound | MIC (Streptococcus pneumoniae) [µg/mL] | MIC (Pseudomonas aeruginosa [1]) [µg/mL] | MIC (Streptococcus pyogenes) [µg/mL] | MIC (Staphylococcus aureus [2]) [µg/mL] | MIC [3] [µg/mL] | MIC (Staphylococcus aureus [4]) [µg/mL] | MIC (Klebsiella pneumoniae) [µg/mL] | MIC (Escherichia coli) [µg/mL] | MIC (Pseudomonas aeruginosa [5]) [µg/mL] | MIC (Staphylococcus aureus [6]) [µg/mL] | MIC (Enterococcus faecalis) [µg/mL] | level, % of control (Saccharomyces cerevisiae [7]) [%] | level, % of control (Saccharomyces cerevisiae [8]) [%] | level, % of control (Saccharomyces cerevisiae [9]) [%] | level, % of control (Rattus norvegicus [10]) [%] | level, % of control (Rattus norvegicus [11]) [%] | level, % of control (Rattus norvegicus [12]) [%] | level, % of control (Rattus norvegicus [13]) [%]
CCC[C@@H]1C[C@@H](C(=O)N[C@@H]([C@H]2O[C@H](SC)[C@H](O)[C@@H](O)[C@H]2O)[C@@H](C)O)N(C)C1 [LINCOMYCIN] | 0.78 (≈ 1.92 µM) | > 400 | 0.2 (≈ 0.492 µM) | 0.78 (≈ 1.92 µM) | > 800 | > 400 | 400 (≈ 984 µM) | > 400 | > 400 | 0.78 (≈ 1.92 µM) | 50 (≈ 123 µM) |  |  |  |  |  |  | 
CSC[S@@+]([O-])CC(CO)NC(=O)/C=C/c1c(C)[nH]c(=O)[nH]c1=O (some centres undefined) |  |  |  |  |  |  |  |  |  |  |  | 44.1 | 15.5 | 30.3 |  |  |  | 
CSC1OC(C(NC(=O)/C=C/c2c(C)nc(O)nc2O)C(C)O)C(O)C(O)C1O (centres undefined) | > 400 | > 400 | > 400 | > 400 | > 400 | > 400 | > 400 | > 400 | > 400 | > 400 | > 400 | 101 | 93.4 | 97.7 | 90 | 91 |  | 
O=C(N[C@H](CO)[C@H](O)c1ccc([N+](=O)[O-])cc1)C(Cl)Cl [CHLORAMPHENICOL] | 3.12 (≈ 9.66 µM) | 100 (≈ 309 µM) | 3.12 (≈ 9.66 µM) | 50 (≈ 155 µM) | 6.25 (≈ 19.3 µM) | 6.25 (≈ 19.3 µM) | 3.12 (≈ 9.66 µM) | 3.12 (≈ 9.66 µM) | 200 (≈ 619 µM) | 6.25 (≈ 19.3 µM) | 6.25 (≈ 19.3 µM) |  |  |  |  |  |  | 
Cc1nc(O)nc(O)c1/C=C/C(=O)N[C@H]1[C@@H](O)[C@H](n2cnc3c(N(C)C)ncnc32)O[C@@H]1CO |  |  |  |  |  |  |  |  |  |  |  | 106 | 95.7 | 95.8 |  |  | 69 | 76
Cc1nc(O)nc(O)c1/C=C/C(=O)NC(CO)C(O)c1ccc([N+](=O)[O-])cc1 (centres undefined) | > 400 | > 400 | 50 (≈ 128 µM) | > 400 | > 400 | > 400 | > 400 | > 400 | > 400 | > 400 | > 400 |  |  |  |  |  |  | 
CCCC1CC(C(=O)NC(CO)C(O)c2ccc([N+](=O)[O-])cc2)N(C)C1 (centres undefined) |  | > 800 | 200 (≈ 547 µM) | > 800 | > 800 | 800 (≈ 2190 µM) | 800 (≈ 2190 µM) | > 800 |  | 800 (≈ 2190 µM) |  |  |  |  |  |  |  | 
CSC1OC(C(NC(=O)C(Cl)Cl)C(C)O)C(O)C(O)C1O (centres undefined) | 25 (≈ 68.6 µM) | > 400 | 6.25 (≈ 17.2 µM) | 50 (≈ 137 µM) | > 400 | > 400 | > 400 | > 400 | > 400 | 50 (≈ 137 µM) | > 400 | 97.3 | 96.8 | 90.9 |  |  |  | 
